Data set [1] can be described thus: Metabolic stability in mouse plasma assessed as compound remaining at 1 uM after 30 mins by LC-MS/MS analysis. The data set is classed as ADME, cell-free. As to conditions: read-out: Stability. Put shortly: (§1)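 A 30 mM DMSO stock was diluted to 100 µM in acetonitrile, then spiked into thawed mouse plasma (1 µM final) and incubated at 37 °C. Aliquots were precipitated in acetonitrile containing buspirone, shaken 5 min and centrifuged at 4000g for 10 min. Supernatant was analysed by LC-MS/MS. Percent remaining = concentration at each time / t0 concentration × 100; mean of at least three experiments.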

Data set [2] in a line: Metabolic stability in mouse plasma assessed as compound remaining at 1 uM after 60 mins by LC-MS/MS analysis. Type of data set: ADME, cell-free. As to conditions: read-out: Stability. Put shortly:
as §1

For data set [3], the target named is T1, Peroxisome proliferator-activated receptor alpha (Homo sapiens, UniProt Q07869).
T1 sequence (Q07869 whole entry): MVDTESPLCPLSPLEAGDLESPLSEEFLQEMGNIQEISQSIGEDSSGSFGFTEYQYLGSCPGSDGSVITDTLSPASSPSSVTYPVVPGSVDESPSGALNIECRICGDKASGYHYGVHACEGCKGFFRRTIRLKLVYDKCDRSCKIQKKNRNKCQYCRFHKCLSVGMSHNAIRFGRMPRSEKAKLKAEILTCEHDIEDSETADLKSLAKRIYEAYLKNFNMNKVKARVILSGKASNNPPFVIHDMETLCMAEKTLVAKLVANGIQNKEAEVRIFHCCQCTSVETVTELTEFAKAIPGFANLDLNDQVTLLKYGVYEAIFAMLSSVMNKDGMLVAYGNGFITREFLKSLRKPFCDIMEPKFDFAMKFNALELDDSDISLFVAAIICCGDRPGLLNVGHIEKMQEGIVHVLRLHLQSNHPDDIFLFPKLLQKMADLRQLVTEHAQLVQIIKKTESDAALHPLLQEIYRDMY
The data set can be described thus: Antagonist activity at human PPAR-alpha assessed as inhibition of GW7647-induced effect after overnight incubation by cell-based luciferase reporter gene assay. (In general: A reporter such as luciferase makes a cellular process visible.)

A short description of data set [4]: Solubility of the compound in aqueous buffer at pH 7.4 after 24 hrs by LC-MS/MS analysis. The data set is classed as physicochemical. Put shortly: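 Compound from a 10 mM DMSO stock was added to pH 7.4 buffer, vortexed 2 min, then shaken on an orbital shaker for 24 h at room temperature. Samples were then vacuum-filtered through a polycarbonate membrane before measurement.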

For another data set, the system named is Plasma. The data set can be described thus: (§2) Metabolic stability in mouse plasma assessed as compound remaining at 1 uM after 24 hrs by LC-MS/MS analysis. The data set is classed as ADME, cell-free. The settings on record: 24 h, 1 µM. Put shortly: as §1
Data set [5] is described as follows: as §2. Type of data set: ADME, cell-free. As to conditions: read-out: Stability. Put shortly:
as §1

Data set [6] deals with T1, Peroxisome proliferator-activated receptor alpha. Description: Agonist activity at human PPAR-alpha.

The text below walks through data of ChEMBL document CHEMBL3259631, “Identification of the first potent, selective and bioavailable PPARα antagonist” (Bioorg Med Chem Lett, 2014).

The structures appear in SMILES notation. pEC50, pIC50: −log10 of the molar value. In brackets after ≈: the same amount, converted by molar mass.

In the case of `CCn1c(CCCc2ccc(OC(C)(C)C(=O)NS(=O)(=O)c3ccccc3)cc2)nn(Cc2ccc(C(C)(C)C)cc2)c1=O`, in data set [1], the remaining at 0.5 h, 1 µM worked out at 6.7%. In data set [2], the remaining at 1 h, 1 µM came to 0.7%.

As a reminder, the pIC50 is the negative decadic logarithm of the IC50, by convention in mol/L. Usually solubility stands for how much of the substance goes into solution per volume. Low readings indicate little dissolved substance, high ones much dissolved substance. `CCn1c(CCCc2ccc(-c3cccc(NS(=O)(=O)c4ccccc4)c3)cc2)nn(Cc2ccc(C(C)(C)C)cc2)c1=O`: the pIC50 in data set [3] was 6.41. This molecule also displayed a solubility at 24 h in data set [4] of 0.037 µM (≈ 0.0225 µg/mL). In the data set with Plasma, the Stability turned out to be 136%.

`CCn1c(CCCc2ccc(-c3ccc(NS(C)(=O)=O)cn3)cc2)nn(Cc2ccc(C(C)(C)C)cc2)c1=O`: the pIC50 in data set [3] is 6.95. In data set [4], this molecule returned a solubility at 24 h of 0.423 µM (≈ 0.232 µg/mL). The remaining at 24 h, 1 µM in data set [5] was determined as 105%.

On to `CCn1c(CCCc2ccc(OC(C)(C)C(=O)NS(=O)(=O)C3=CCOC=C3)cc2)nn(Cc2ccc(C(C)(C)C)cc2)c1=O`, for which the remaining at 0.5 h, 1 µM in data set [1] is 86.9%. Further, the pIC50 in data set [3] was 7.38. The remaining at 1 h, 1 µM in data set [2] came out at 86.5%.

For `CCn1c(CCCc2ccc(CC(C)(C)C(=O)NS(=O)(=O)c3ccccc3)cc2)nn(Cc2ccc(C(C)(C)C)cc2)c1=O`, the remaining at 0.5 h, 1 µM in data set [1] was found to be 80%. For the same molecule, the pIC50 in data set [3] was 7.22. For the same molecule, the remaining at 1 h, 1 µM in data set [2] was determined as 62.3%.

On to `CCn1c(CCCc2ccc(-c3ccc(NS(=O)(=O)c4ccccc4)nc3)cc2)nn(Cc2ccc(C(C)(C)C)cc2)c1=O`, for which the negative-log IC50 (pIC50) in data set [3] is 6.91. In addition, the solubility at 24 h in data set [4] came out at 0.014 µM (≈ 0.00854 µg/mL). In addition, in the data set with Plasma, the Stability was found to be 128.7%.

Turning to `CCn1c(CCCc2ccc(OC(C)(C)C(=O)NS(=O)(=O)C3CCCC3)cc2)nn(Cc2ccc(C(C)(C)C)cc2)c1=O`, the remaining at 0.5 h, 1 µM in data set [1] turned out to be 21%. For the same molecule, in data set [3], the negative logarithm of the IC50 (pIC50) is 8.34. In addition, the remaining at 1 h, 1 µM in data set [2] came out at 7%.

One may read the pEC50 as the negative decadic logarithm of the EC50, by convention in mol/L. `C/C(=C/C(=O)c1ccccc1)N[C@@H](Cc1ccc(OCCc2nc(-c3ccccc3)oc2C)cc1)C(=O)O` gave a pEC50 in data set [6] of 6.62.

As to `CCn1c(CCCc2ccc(OC(C)(C)C(=O)NS(=O)(=O)c3cccnc3)cc2)nn(Cc2ccc(C(C)(C)C)cc2)c1=O`, the remaining at 0.5 h, 1 µM in data set [1] came out at 82.4%. In addition, the pIC50 in data set [3] is 7.10. In addition, in data set [5], the remaining at 24 h, 1 µM worked out at 0.2%. Besides, in data set [2], the remaining at 1 h, 1 µM amounted to 75.2%.

As for `CCn1c(CCCc2ccc(-c3ccc(NS(=O)(=O)Cc4ccccc4)cc3)cc2)nn(Cc2ccc(C(C)(C)C)cc2)c1=O`, the pIC50 in data set [3] was 6.51. The solubility at 24 h in data set [4] turned out to be 0.012 µM (≈ 0.00747 µg/mL). In addition, in the data set with Plasma, the Stability was 133.9%.

As for `CCn1c(CCCc2ccc(-c3ncc(NS(=O)(=O)c4ccccc4)cn3)cc2)nn(Cc2ccc(C(C)(C)C)cc2)c1=O`, in data set [3], the pIC50 was 6.94. In data set [4], this molecule yielded a solubility at 24 h of 0.091 µM (≈ 0.0556 µg/mL). Further, the remaining at 24 h, 1 µM in data set [5] is 119%.

For `CCn1c(CCCc2ccc(-c3cnc(NS(=O)(=O)c4ccccc4)cn3)cc2)nn(Cc2ccc(C(C)(C)C)cc2)c1=O`, the pIC50 in data set [3] was 6.66. In data set [4], this molecule yielded a solubility at 24 h of 4.9 µM (≈ 2.99 µg/mL). Also, in the data set on Plasma, the Stability amounted to 131.2%.

Take `CCn1c(CCCc2ccc(OC(C)(C)C(=O)NS(=O)(=O)c3ccoc3)cc2)nn(Cc2ccc(C(C)(C)C)cc2)c1=O`: in data set [1], the remaining at 0.5 h, 1 µM worked out at 75.4%. In addition, in data set [3], the pIC50 is 7.11. Besides, the remaining at 1 h, 1 µM in data set [2] was 66.6%.

In the case of `CCn1c(CCCc2ccc(-c3ccc(NS(=O)(=O)c4ccccc4)cc3)cc2)nn(Cc2ccc(C(C)(C)C)cc2)c1=O`, in data set [3], the pIC50 was 7.68. Further, the concentration in solution in data set [4] (solubility at 24 h) came to 0.018 µM (≈ 0.011 µg/mL). Moreover, the Stability with Plasma is 124.7%.

As for `CCn1c(CCCc2ccc(OC(C)(C)C(=O)NS(=O)(=O)c3ccc(C(C)C)cc3)cc2)nn(Cc2ccc(C(C)(C)C)cc2)c1=O`, the remaining at 0.5 h, 1 µM in data set [1] came to 89.5%. Besides, the pIC50 in data set [3] was 7.89. Also, the remaining at 24 h, 1 µM in data set [5] was 2.7%. Further, the remaining at 1 h, 1 µM in data set [2] came out at 81.9%.

Consider `CCn1c(CCCc2ccc(OC(C)(C)C(=O)NS(=O)(=O)C3CC3)cc2)nn(Cc2ccc(C(C)(C)C)cc2)c1=O`, for which, in data set [1], the remaining at 0.5 h, 1 µM amounted to 1.7%. In data set [3], the pIC50 was 8.18. Further, the remaining at 1 h, 1 µM in data set [2] was 0.1%.

Consider `CCn1c(CCCc2ccc(OC(C)(C)C(=O)NS(=O)(=O)C3CCCCC3)cc2)nn(Cc2ccc(C(C)(C)C)cc2)c1=O`, for which the remaining at 0.5 h, 1 µM in data set [1] came out at 60.5%. The pIC50 in data set [3] is 8.52. The remaining at 1 h, 1 µM in data set [2] is 43.6%.

As for `CCn1c(CCCc2ccc(OC(C)(C)C(=O)NS(=O)(=O)c3ccc(C)cc3)cc2)nn(Cc2ccc(C(C)(C)C)cc2)c1=O`, the remaining at 0.5 h, 1 µM in data set [1] was determined as 73.1%. In data set [3], the pIC50 was 8.55. The remaining at 1 h, 1 µM in data set [2] stood at 63.7%.

For the molecule `CCn1c(CCCc2ccc(OC(C)(C)C(=O)NS(=O)(=O)c3ccc(C(F)(F)F)cc3)cc2)nn(Cc2ccc(C(C)(C)C)cc2)c1=O`, the remaining at 0.5 h, 1 µM in data set [1] stood at 103%. For the same molecule, the pIC50 in data set [3] was 7.47. In data set [5], the remaining at 24 h, 1 µM amounted to 53.7%. Moreover, the remaining at 1 h, 1 µM in data set [2] was 105%.
